Source: ChEMBL document CHEMBL1142136, “Contribution of target gene mutations and efflux to decreased susceptibility of Salmonella enterica serovar typhimurium to fluoroquinolones and other antimicrobials” (2007)
In brackets after ≈: the same amount, converted by molar mass.

Tests used:
Type in all cases: functional, Salmonella enterica subsp. enterica serovar Typhimurium
Salmonella typhimurium [1] = test: Antimicrobial activity against Salmonella enterica serovar Typhimurium S21
How it was run: (§1)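 MICs measured by broth microdilution on the Sensititre automated system and interpreted by CLSI broth microdilution standards. Ciprofloxacin was also tested by agar dilution, widening the range to 0.0075–128 μg/ml. Quality control strains were E. coli ATCC 25922 and 35218, E. faecalis ATCC 29212, S. aureus ATCC 29213 and P. aeruginosa ATCC 27853.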

Salmonella typhimurium [2] = test: Antimicrobial activity against Salmonella enterica serovar Typhimurium S21 gyrA+; how it was run: as §1
Salmonella typhimurium [3] = test: Antimicrobial activity against Salmonella enterica serovar Typhimurium S21 acrAB::Kan
How it was run: (§2)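 MICs by automated broth microdilution panels, interpreted to CLSI broth microdilution standards. Ciprofloxacin additionally tested by agar dilution across 0.0075 to 128 μg/ml. Quality control strains: E. coli ATCC 25922 and 35218, Enterococcus faecalis ATCC 29212, S. aureus ATCC 29213, P. aeruginosa ATCC 27853. Test strains are kanamycin-marked deletion mutants of ground-beef isolate S21.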

Salmonella typhimurium [4] = test: Antimicrobial activity against Salmonella enterica serovar Typhimurium S21 tolC::Kan; how it was run: as §2
Salmonella typhimurium [5] = test: Antimicrobial activity against Salmonella enterica serovar Typhimurium S21-1 GyrA S83F mutant; how it was run: as §1
Salmonella typhimurium [6] = test: Antimicrobial activity against Salmonella enterica serovar Typhimurium S21-1 gyrA+; how it was run: as §1
Salmonella typhimurium [7] = test: Antimicrobial activity against Salmonella enterica serovar Typhimurium GyrA S21-1 acrAB::Kan with GyrA S83F mutation; how it was run: as §1
Salmonella typhimurium [8] = test: Antimicrobial activity against Salmonella enterica serovar Typhimurium S21-1 tolC::Kan with GyrA S83F mutation; how it was run: as §1
Salmonella typhimurium [9] = test: Antimicrobial activity against Salmonella enterica serovar Typhimurium S21-2 with GyrA S83F, ParC S80I mutation; how it was run: as §1
Salmonella typhimurium [10] = test: Antimicrobial activity against Salmonella enterica serovar Typhimurium S21-2 gyrA+ with ParC S80I mutation; how it was run: as §1
Salmonella typhimurium [11] = test: Antimicrobial activity against Salmonella enterica serovar Typhimurium S21-2 acrAB::Kan with GyrA S83F, ParC S80I mutation; how it was run: as §1
Salmonella typhimurium [12] = test: Antimicrobial activity against Salmonella enterica serovar Typhimurium S21-2 tolC::Kan with GyrA S83F, ParC S80I mutation; how it was run: as §1
Salmonella typhimurium [13] = test: Antimicrobial activity against Salmonella enterica serovar Typhimurium S21-3 with GyrA S83F, ParC S80I mutation; how it was run: as §1
Salmonella typhimurium [14] = test: Antimicrobial activity against Salmonella enterica serovar Typhimurium S21-3 gyrA+ with ParC S80I mutation; how it was run: as §1
Salmonella typhimurium [15] = test: Antimicrobial activity against Salmonella enterica serovar Typhimurium S21-3 acrAB::Kan with GyrA S83F, ParC S80I mutation; how it was run: as §1
Salmonella typhimurium [16] = test: Antimicrobial activity against Salmonella enterica serovar Typhimurium CHS14 gyrA+ with GyrA D87G mutation; how it was run: as §1
Salmonella typhimurium [17] = test: Antimicrobial activity against Salmonella enterica serovar Typhimurium CHS14 acrAB::Kan with GyrA D87G mutation; how it was run: as §1
Salmonella typhimurium [18] = test: Antimicrobial activity against Salmonella enterica serovar Typhimurium CHS14 tolC::Kan with GyrA D87G mutant; how it was run: as §1
Salmonella typhimurium [19] = test: Antimicrobial activity against Salmonella enterica serovar Typhimurium CHS18 with GyrA S38F mutation; how it was run: as §1
Salmonella typhimurium [20] = test: Antimicrobial activity against Salmonella enterica serovar Typhimurium CHS18 gyrA+ with GyrA S38F mutation; how it was run: as §1
Salmonella typhimurium [21] = test: Antimicrobial activity against Salmonella enterica serovar Typhimurium CHS18 acrAB::Kan with GyrA S38F mutation; how it was run: as §1
Salmonella typhimurium [22] = test: Antimicrobial activity against Salmonella enterica serovar Typhimurium CHS18 tolC::Kan with GyrA S38F mutation; how it was run: as §1
Salmonella typhimurium [23] = test: Antimicrobial activity against Salmonella enterica serovar Typhimurium S21-4 acrAB::Kan with GyrA S83F, ParC S80I mutation; how it was run: as §1
Salmonella typhimurium [24] = test: Antimicrobial activity against Salmonella enterica serovar Typhimurium S21-3 tolC::Kan with GyrA S83F, ParC S80I mutation; how it was run: as §1
Salmonella typhimurium [25] = test: Antimicrobial activity against Salmonella enterica serovar Typhimurium S21-4 with GyrA S83F, ParC S80I mutation; how it was run: as §1
Salmonella typhimurium [26] = test: Antimicrobial activity against Salmonella enterica serovar Typhimurium S21-4 gyrA+ with ParC S80I mutation; how it was run: as §1
Salmonella typhimurium [27] = test: Antimicrobial activity against Salmonella enterica serovar Typhimurium S21-4 tolC::Kan with GyrA S83F, ParC S80I mutation; how it was run: as §1
Salmonella typhimurium [28] = test: Antimicrobial activity against Salmonella enterica serovar Typhimurium CS1 with GyrA S83F, D87N, ParC S80I mutation; how it was run: as §1
Salmonella typhimurium [29] = test: Antimicrobial activity against Salmonella enterica serovar Typhimurium CS1 gyrA+ with GyrA S83F, D87N, ParC S80I mutation; how it was run: as §1
Salmonella typhimurium [30] = test: Antimicrobial activity against Salmonella enterica serovar Typhimurium CS1 acrAB::Kan with GyrA S83F, D87N, ParC S80I mutation; how it was run: as §1
Salmonella typhimurium [31] = test: Antimicrobial activity against Salmonella enterica serovar Typhimurium CS1 tolC::Kan with GyrA S83F, D87N, ParC S80I mutation; how it was run: as §1
Salmonella typhimurium [32] = test: Antimicrobial activity against Salmonella enterica serovar Typhimurium CS3 with GyrA S83F, D87N, ParC S80I mutation; how it was run: as §1
Salmonella typhimurium [33] = test: Antimicrobial activity against Salmonella enterica serovar Typhimurium CS3 gyrA+ with GyrA S83F, D87N, ParC S80I mutation; how it was run: as §1
Salmonella typhimurium [34] = test: Antimicrobial activity against Salmonella enterica serovar Typhimurium CS3 acrAB::Kan with GyrA S83F, D87N, ParC S80I mutation; how it was run: as §1
Salmonella typhimurium [35] = test: Antimicrobial activity against Salmonella enterica serovar Typhimurium CS3 tolC::Kan with GyrA S83F, D87N, parC S80I mutation; how it was run: as §1
Salmonella typhimurium [36] = test: Antimicrobial activity against Salmonella enterica serovar Typhimurium CS9 with GyrA S83F, D87N, ParC S80I mutation; how it was run: as §1
Salmonella typhimurium [37] = test: Antimicrobial activity against Salmonella enterica serovar Typhimurium CS9 gyrA+ with GyrA S83F, D87N, ParC S80I mutation; how it was run: as §1
Salmonella typhimurium [38] = test: Antimicrobial activity against Salmonella enterica serovar Typhimurium CS9 acrAB::Kan with GyrA S83F, D87N, ParC S80I mutation; how it was run: as §1
Salmonella typhimurium [39] = test: Antimicrobial activity against Salmonella enterica serovar Typhimurium CS9 tolC::Kan with GyrA S83F, D87N, ParC S80I mutation; how it was run: as §1
Salmonella typhimurium [40] = test: Antimicrobial activity against Salmonella enterica serovar Typhimurium CHS14 with GyrA D87G mutation; how it was run: as §1
Salmonella typhimurium [41] = test: Antimicrobial activity against Salmonella enterica serovar Typhimurium CHS38 with GyrA D87G mutation; how it was run: as §1
Salmonella typhimurium [42] = test: Antimicrobial activity against Salmonella enterica serovar Typhimurium CHS38 gyrA+ with GyrA D87G mutation; how it was run: as §1
Salmonella typhimurium [43] = test: Antimicrobial activity against Salmonella enterica serovar Typhimurium CHS38 acrAB::Kan with GyrA D87G mutation; how it was run: as §1
Salmonella typhimurium [44] = test: Antimicrobial activity against Salmonella enterica serovar Typhimurium CHS38 tolC::Kan with GyrA D87G mutation; how it was run: as §1

For `CN1C[C@@H]2C[C@H]1CN2c1cc2c(cc1F)c(=O)c(C(=O)O)cn2C1CC1` [DANOFLOXACIN], the MIC (Salmonella typhimurium [1]) was 0.03 µg/mL (≈ 0.0839 µM), the MIC (Salmonella typhimurium [2]) was 0.03 µg/mL (≈ 0.0839 µM) and the MIC (Salmonella typhimurium [3]) was < 0.015 µg/mL. The MIC (Salmonella typhimurium [4]) was < 0.015 µg/mL, the MIC (Salmonella typhimurium [5]) was 0.5 µg/mL (≈ 1.4 µM) and the MIC (Salmonella typhimurium [6]) was 0.03 µg/mL (≈ 0.0839 µM). For the same compound, the MIC (Salmonella typhimurium [7]) was 0.06 µg/mL (≈ 0.168 µM), the MIC (Salmonella typhimurium [8]) was 0.06 µg/mL (≈ 0.168 µM) and the MIC (Salmonella typhimurium [9]) was 4 µg/mL (≈ 11.2 µM). For the same compound, the MIC (Salmonella typhimurium [10]) was 1 µg/mL (≈ 2.8 µM), the MIC (Salmonella typhimurium [11]) was 0.12 µg/mL (≈ 0.336 µM) and the MIC (Salmonella typhimurium [12]) was 0.12 µg/mL (≈ 0.336 µM). For the same compound, the MIC (Salmonella typhimurium [13]) was > 16 µg/mL, the MIC (Salmonella typhimurium [14]) was 2 µg/mL (≈ 5.6 µM) and the MIC (Salmonella typhimurium [15]) was 0.25 µg/mL (≈ 0.7 µM). For the same compound, the MIC (Salmonella typhimurium [16]) was 0.03 µg/mL (≈ 0.0839 µM), the MIC (Salmonella typhimurium [17]) was 0.03 µg/mL (≈ 0.0839 µM) and the MIC (Salmonella typhimurium [18]) was 0.03 µg/mL (≈ 0.0839 µM). It also gave an MIC (Salmonella typhimurium [19]) of 0.5 µg/mL (≈ 1.4 µM), an MIC (Salmonella typhimurium [20]) of 0.06 µg/mL (≈ 0.168 µM) and an MIC (Salmonella typhimurium [21]) of 0.03 µg/mL (≈ 0.0839 µM). The MIC (Salmonella typhimurium [22]) was 0.06 µg/mL (≈ 0.168 µM), the MIC (Salmonella typhimurium [23]) was 0.25 µg/mL (≈ 0.7 µM) and the MIC (Salmonella typhimurium [24]) was 0.25 µg/mL (≈ 0.7 µM). For the same compound, the MIC (Salmonella typhimurium [25]) was > 16 µg/mL, the MIC (Salmonella typhimurium [26]) was 4 µg/mL (≈ 11.2 µM) and the MIC (Salmonella typhimurium [27]) was 0.25 µg/mL (≈ 0.7 µM). For the same compound, the MIC (Salmonella typhimurium [28]) was > 16 µg/mL, the MIC (Salmonella typhimurium [29]) was 0.06 µg/mL (≈ 0.168 µM) and the MIC (Salmonella typhimurium [30]) was 4 µg/mL (≈ 11.2 µM). The MIC (Salmonella typhimurium [31]) was 4 µg/mL (≈ 11.2 µM), the MIC (Salmonella typhimurium [32]) was > 16 µg/mL and the MIC (Salmonella typhimurium [33]) was 0.06 µg/mL (≈ 0.168 µM). For the same compound, the MIC (Salmonella typhimurium [34]) was 4 µg/mL (≈ 11.2 µM), the MIC (Salmonella typhimurium [35]) was 4 µg/mL (≈ 11.2 µM) and the MIC (Salmonella typhimurium [36]) was > 16 µg/mL. The MIC (Salmonella typhimurium [37]) was 0.06 µg/mL (≈ 0.168 µM), the MIC (Salmonella typhimurium [38]) was 4 µg/mL (≈ 11.2 µM) and the MIC (Salmonella typhimurium [39]) was 4 µg/mL (≈ 11.2 µM). For the same compound, the MIC (Salmonella typhimurium [40]) was 0.25 µg/mL (≈ 0.7 µM), the MIC (Salmonella typhimurium [41]) was 0.25 µg/mL (≈ 0.7 µM) and the MIC (Salmonella typhimurium [42]) was < 0.015 µg/mL. For the same compound, the MIC (Salmonella typhimurium [43]) was 0.03 µg/mL (≈ 0.0839 µM) and the MIC (Salmonella typhimurium [44]) was < 0.015 µg/mL.
